From ChEMBL document CHEMBL2034884, “Synthesis, in vitro and in silico screening of ethyl 2-(6-substituted benzo[d]thiazol-2-ylamino)-2-oxoacetates as protein-tyrosine phosphatase 1B inhibitors” (Eur J Med Chem, 2012) come the findings set out here.

The source made the active and inactive calls. No cut-off for these calls is given here.

In experiment [1] the test system is Rattus norvegicus. The experiment in a line: Hypoglycemic activity in glucose-fed normoglycemic Wistar rat assessed as decrease in rise of blood glucose at 5 to 10 mg/kg, po single dose measured up to 4 hrs post dose by oral glucose tolerance test. Type of experiment: functional, organism-based. In a few lines:
(§1)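 Male Wistar rats (200–250 g), fasted 18 h, n = 5 per group. Test agents were given orally as suspensions at the listed doses, with vehicle controls. A 2 g/kg glucose load was given by the same route 10 min later. Tail-tip blood was sampled at 0, 0.5, 1, 2, 3 and 4 h. Glucose was read by the glucose oxidase glucometer method.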

The test system of experiment [2] is Rattus norvegicus. Briefly: Hypoglycemic activity in normoglycemic Wistar rat at 10 mg/kg, po administered as single dose measured up to 3 hrs post dose. Type of experiment: functional, organism-based. More on the design: dose 10 mg/kg. In a few lines: (§2)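 Male Wistar rats (200–250 g), n = 5 per group, given a single oral/intragastric dose suspended in 5% Tween 80. Vehicle controls received 5% Tween 80. Caudal-vein blood was taken at 0, 1, 3, 5 and 7 h and glucose read with a glucose oxidase glucometer. Results are % glycemia change versus 0 h, mean ± S.E.M., ANOVA p < 0.05.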

Experiment [3] has as its target T1, Tyrosine-protein phosphatase non-receptor type 1 (Homo sapiens) (UniProt P18031).
T1 sequence (whole entry): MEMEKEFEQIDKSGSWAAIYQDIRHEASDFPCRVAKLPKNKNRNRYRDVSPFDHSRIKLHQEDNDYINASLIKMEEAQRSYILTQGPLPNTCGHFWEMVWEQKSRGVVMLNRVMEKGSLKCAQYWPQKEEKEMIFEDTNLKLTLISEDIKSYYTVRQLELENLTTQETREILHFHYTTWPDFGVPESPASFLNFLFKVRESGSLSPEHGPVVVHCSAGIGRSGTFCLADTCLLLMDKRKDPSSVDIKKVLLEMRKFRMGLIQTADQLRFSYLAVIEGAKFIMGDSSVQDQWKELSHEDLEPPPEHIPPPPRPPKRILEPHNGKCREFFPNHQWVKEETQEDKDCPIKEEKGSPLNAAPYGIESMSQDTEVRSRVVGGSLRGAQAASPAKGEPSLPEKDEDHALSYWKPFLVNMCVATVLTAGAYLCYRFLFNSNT
The experiment in a line: Inhibition of human recombinant GST-tagged PTP1B expressed in Escherichia coli TB1 cells using p-NPP as substrate at 40 uM. In a few lines:
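PTP-1B was cleaved from GST with thrombin and gel-filtered. Assay: 0.075 M β,β-dimethylglutarate buffer pH 7.0 with 1 mM EDTA and 1 mM DTT, 2.5 mM p-NPP, compound 40 μM final, DMSO control, 37 °C, 0.16 μg enzyme per 1 mL assay. Stopped with KOH; p-nitrophenol read at 400 nm. Residual activity is % of control, four assays, mean ± S.E.M.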

Experiment [4] addresses T1, Tyrosine-protein phosphatase non-receptor type 1 (Homo sapiens). The experiment in a line: Reversible inhibition of human recombinant GST-tagged PTP1B expressed in Escherichia coli TB1 cells using p-NPP as substrate at 100 uM after 1 hr at 4 degC. In a few lines:
(§3)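 The enzyme, cleaved from GST, was preincubated for 1 h at 4 °C or 37 °C with 100 μM compound or a DMSO control. It was then diluted 400-fold into assay solution, and residual activity was measured at 37 °C with 5 mM p-NPP final, read at 400 nm. Triplicates, mean ± S.E.M.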

For experiment [5] the target is unchanged. The experiment in a line: Reversible inhibition of human recombinant GST-tagged PTP1B expressed in Escherichia coli TB1 cells using p-NPP as substrate at 100 uM after 1 hr at 37 degC. In a few lines: as §3
The target is the same in experiment [6]. The experiment in a line: Slow binding inhibition of human recombinant GST-tagged PTP1B expressed in Escherichia coli TB1 cells using p-NPP as substrate. The method in brief: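 p-Nitrophenol release from p-NPP by PTP-1B was followed over time at 400 nm at several inhibitor concentrations, at 37 °C, pH 7.0. Progress curves were examined for linearity, with and without 30 min enzyme–inhibitor preincubation before the assay.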

The target of experiment [7] is T2, Tyrosine-protein phosphatase non-receptor type 1 (Homo sapiens, UniProt P18031).
T2 sequence (P18031 whole entry): T1 sequence (whole entry)
The experiment in a line: Mixed-type inhibition of human recombinant GST-tagged PTP1B expressed in Escherichia coli TB1 cells using p-NPP as substrate by double reciprocal plot analysis. The method in brief: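 Thrombin-cleaved, gel-filtered PTP-1B in pH 7.0 β,β-dimethylglutarate/EDTA/DTT buffer at 37 °C. Initial p-NPP hydrolysis rates were measured at eight substrate concentrations (0.5–40 mM) with increasing inhibitor concentrations. p-Nitrophenol was read at 400 nm, and Km/Vmax changes were analysed by double reciprocal plots.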

For experiment [8], the target named is T2, Tyrosine-protein phosphatase non-receptor type 1. Briefly: Inhibition of human recombinant GST-tagged PTP1B expressed in Escherichia coli TB1 cells using p-NPP as substrate.
The test system of experiment [9] is Rattus norvegicus. The experiment in a line: Hypoglycemic activity in glucose-fed normoglycemic Wistar rat assessed as decrease in rise of blood glucose at 4 mg/kg, po single dose measured up to 4 hrs post dose by oral glucose tolerance test. Type of experiment: functional, organism-based. More on the design: dose 4 mg/kg. The method in brief: as §1
The subject of experiment [10] is Rattus norvegicus. The experiment in a line: Hypoglycemic activity in normoglycemic Wistar rat at 100 mg/kg, po administered as single dose measured up to 3 hrs post dose. Type of experiment: functional. In a few lines: as §2
Experiment [11] concerns Rattus norvegicus. Briefly: Hypoglycemic activity in glucose fed normoglycemic Wistar rat assessed as decrease in rise of blood glucose at 100 mg/kg, po single dose measured up to 4 hrs post dose by oral glucose tolerance test. Type of experiment: functional. More on the design: scale not given: the % may be the effect or the level left. In a few lines: as §1
Experiment [12] deals with Rattus norvegicus. The experiment in a line: Hypoglycemic activity in normoglycemic Wistar rat at 100 mg/kg, po administered as single dose measured up to 5 hrs post dose. Type of experiment: functional. The method in brief: as §2

Consider `COc1ccc(Cl)cc1C(=O)NCCc1ccc(S(=O)(=O)NC(=O)NC2CCCCC2)cc1`, for which the outcome in experiment [1] and in experiment [2] was Active.

For `CCOC(=O)C(=O)Nc1nc2ccccc2s1`, the inhibition result in experiment [3] is “inactive”.

As for `CCOC(=O)C(=O)Nc1nc2ccc(OCC)cc2s1`, the inhibition entry in experiment [3] was “inactive”.

On to `CCOC(=O)C(=O)Nc1nc2ccc(F)cc2s1`, for which the inhibition entry in [4] and in experiment [5] was “Active” each time. The inhibition entry in [6] is “inactive”. Besides, the Ki (commonly the equilibrium dissociation constant of an inhibitor or competing ligand from its target) in experiment [7] came out at 7.9 µM. The IC50 (in general, the concentration needed to halve the response being measured) in experiment [8] worked out at 8.7 µM.

As for `CCOc1cc(CC(=O)N[C@@H](CC(C)C)c2ccccc2N2CCCCC2)ccc1C(=O)O`, in [9], the result was Active.

Turning to `CCOC(=O)C(=O)Nc1nc2ccc(Cl)cc2s1`, the inhibition entry in experiment [4] and in [5] was “Active” throughout. The inhibition entry in experiment [6] is “inactive”. Also, in experiment [7], the inhibition constant (Ki) came to 7.9 µM. Moreover, the Activity in experiment [10] is 30%; in experiment [11], more than 20%. For the same molecule, the IC50 in experiment [8] was determined as 10.1 µM.

Take `CCOC(=O)C(=O)Nc1nc2ccc(OC)cc2s1`: the inhibition entry in experiment [3] was “inactive”.

Turning to `CCOC(=O)C(=O)Nc1nc2ccc([N+](=O)[O-])cc2s1`, in experiment [3], the inhibition result is “inactive”.

As to `CCOC(=O)C(=O)Nc1nc2ccc(S(C)(=O)=O)cc2s1`, in [3], the inhibition entry was “inactive”.

As to `CCOC(=O)C(=O)Nc1nc2ccc(C)cc2s1`, the inhibition entry in [4] and in experiment [5] was “Active” throughout. Moreover, the inhibition result in experiment [6] was “inactive”. Moreover, in [7], the Ki was 6.2 µM. Also, the Activity in experiment [12] was 26%; in [11], more than 20%. Further, the IC50 in experiment [8] is 11 µM.

For the molecule `CCOC(=O)C(=O)Nc1nc2ccc(N)cc2s1`, the inhibition result in experiment [3] is “inactive”.
